# Compounds with a hit are over-represented: about 3.3% of the library has one in this group of screens.
# IL1B NFkB pot – enhances IL-1B driven NFkB nuclear translocation | hit rate 0.3% among 94,000 | activation, % at 2 µM | HUVEC IL-1B NFkB p65 nuclear translocation imaging;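 active = activation above 40%, about the mean plus 3 SD, also judged a hit on visual image review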;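 also: percent activation is computed from the nuclear over cytoplasmic p65 intensity ratio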
# FAK blocker – inhibitors of human focal adhesion kinase. Q05397. biochemical FAK kinase activity assay. inhibition, %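 (tested at 7 µM)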. hit rate 0.84% among 97,000; in the data active = inhibition above about 19%;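 also: 0% = DMSO and 100% = reference compound high control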
# Measles CPE – protection of cells from measles virus; Measles virus-infected cells, CPE protection, absorbance; protection (pct of control), % at 4 µM; AID 841; hit rate 1.5% among 140,000; in the data active = protection mostly above about 24%, no sharp cut-off; inactive = mostly below about 26%
# IL1B NFkB inh – blocks IL-1B driven NFkB nuclear translocation in HUVEC cells; HUVEC IL-1B NFkB p65 nuclear translocation imaging; inhibition, % at 2 µM; hit rate 0.43% among 94,000; AID 796;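 active = inhibition above about 30% together with a positive call from visual inspection of the well image, limit read from the data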;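 also: nuclear over cytoplasmic p65 intensity ratio measured by imaging; 0% = IL-1B stimulated DMSO wells and 100% = unstimulated DMSO wells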
# HUVEC tox IL1B – toxic to HUVEC cells under IL-1B stimulation. HUVEC cell count loss, Hoechst imaging, IL-1B stimulated. cell count reduction, % at 2 µM. hit rate 0.41% among 94,000;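 active = cell count reduction more than 3 SD above the screen-wide mean, cut at about 70% in these data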;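 also: normalized per plate to untreated control cells as the no-loss baseline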
# Rev-RRE block – inhibitors of HIV-1 Rev-RRE RNA interaction; Rev peptide-RRE RNA binding, FRET; inhibition, % at 8 µM; hit rate 0.79% among 97,000; AID 704;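 active = inhibition above the screen-wide mean plus 3 SD, cut at about 35% in these data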;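 also: 0% = median DMSO wells and 100% = median Neomycin B control wells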
# Target sequence (P05866 whole entry, looked up): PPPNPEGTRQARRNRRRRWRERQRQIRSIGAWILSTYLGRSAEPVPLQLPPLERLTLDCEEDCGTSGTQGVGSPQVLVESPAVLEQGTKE
#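 assay system = Cy5-tagged RRE RNA duplex with fluorescein-tagged Rev peptide | incubation = 5 + 15 min at 25 °C | also added = labelled Rev peptide | measure = % inhibition of FRET ratio versus controls | benchmarks = DMSO wells as 0% and neomycin B wells as 100% inhibition | measured by = FRET fluorescence readout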
# An asterisk follows results filed as active; ? = inconclusive; . = not tested or not shown; [ ] = remark or other dose.
SMILES,IL1B NFkB pot,FAK blocker,Measles CPE,IL1B NFkB inh,HUVEC tox IL1B,Rev-RRE block
Cc1nn(-c2ccccc2)c(C)c1C(=O)OC/C(O)=C(\C#N)c1nc2ccccc2[nH]1,4.2,-0.7,6.7,-4.2,8.0,40.3*
O=C(CSc1ncnc2sc3c(c12)CCCC3)c1ccccc1,-7.1,0.6,7.0,7.1,8.6,4.1
CCOC(=O)N/N=C/C=C/c1ccccc1,.,.,6.6,.,.,.
CN1C(=O)C2(OCC(COc3ccc(Cl)cc3)O2)c2ccccc21 (stereo not given),21.0,2.4,2.4,-21.0,5.9,4.6
COc1ccc(-n2c(C)n[nH]c2=O)cc1,-5.8,-6.4,68.3*,5.8,-29.7,5.6
CCN1CCc2c(sc(N)c2C(N)=O)C1,-24.3,8.6,14.8,24.3,15.2,63.0*
Cc1ccc(CNC(=O)C23CN(Cc4ccccc4)CC2C(c2ccc([N+](=O)[O-])cc2)=NO3)cc1 (stereo not given),0.8,-6.2,41.3*,-0.8,0.8,-0.9
O=[N+]([O-])c1ccc(Cl)c(S(=O)(=O)N2CCCCCC2)c1,.,.,9.4,.,.,.
Cc1nnc(NC(=O)CN2C(=O)c3ccccc3S2(=O)=O)s1,16.3,-0.8,3.5,-16.3,-20.6,3.9
CCn1c(CCNC(=O)c2cccs2)nnc1SCC(=O)Nc1nc(-c2ccccc2)cs1,6.2,-4.9,34.5*,-6.2,-34.2,5.6
O=C(Nc1ccc(-n2nncc2-c2ccco2)cc1)c1cccc(F)c1,-4.3,-2.8,3.6,4.3,-59.1,7.2
COc1ccc(C(=O)N2CCN(c3c(C)cccc3C)CC2)cc1OC,23.1,-1.5,16.5,-23.1,3.6,5.2
Cc1ccc(S(=O)(=O)/N=C(/c2ccc(F)cc2)N2CCCCC2)cc1,.,.,6.4,.,.,.
CCCCNC(=O)[C@H](Cc1c[nH]c2ccccc12)NC(=O)c1ccccc1Cl,.,.,2.1,.,.,.
COC(=O)[C@H](CC(C)C)NC(=O)NC1CCCc2ccccc21 (stereo not given in full),-7.5,0.5,5.1,7.5,5.5,3.6
Cc1cc2c(c(=O)o1)C1(C(=O)N(CC(=O)O)c3ccccc31)C(C#N)=C(N)O2 (stereo not given),-2.8,1.2,6.8,2.8,6.5,49.1*
COCCn1c(=S)[nH]c2cc(C(=O)N3CCC(C(N)=O)(N4CCCCC4)CC3)ccc2c1=O,15.2,0.2,11.1,-15.2,20.4,-1.6
O=C1CC(N2CCCCCC2)C(=O)N1c1ccc2c(c1)OCO2 (stereo not given),-1.8,0.0,6.6,1.8,-10.0,-1.0
CC(C)=CCCC(C)NC(=O)NC1CCCCC1 (stereo not given),8.5,-5.5,26.8*,-8.5,12.8,-2.5
O=C(OCC(=O)N1CCCC1)c1cncc(Br)c1,-98.1,-2.9,43.1*,98.1*,87.8*,1.3
CC(=O)N1CCN(CC(=O)Nc2ccccc2Sc2ccccc2)CC1,.,.,15.3,.,.,.
CC(C)(C)n1nnnc1C(c1cccc(C(F)(F)F)c1)N1CCOCC1 (stereo not given),5.3,-3.3,27.4*,-5.3,18.6,4.2
NC1=NC(=O)/C(=C/c2cn(Cc3ccccc3)c3ccccc23)S1,.,.,16.4,.,.,.
CCOC(=O)C(=NCCOC)NNc1cc(Cl)ccc1Cl,.,.,5.4,.,.,.
O=C(CSc1ccccc1)N(c1ccc(Br)cc1)c1nccs1,.,.,5.0,.,.,.
SMILES,IL1B NFkB pot,FAK blocker,Measles CPE,IL1B NFkB inh,HUVEC tox IL1B,Rev-RRE block
CCOCCCn1c(=S)[nH]c2cc(C(=O)NCCN(CC)CC)ccc2c1=O,6.3,1.2,33.7*,-6.3,-30.3,2.9
CCCCN1C(=O)C(O)(CC(=O)c2ccccc2OC)c2ccccc21 (stereo not given),.,.,2.1,.,.,.
CCn1c(SCC(=O)N2CCCC2)nc2c(c1=O)SC(C)C2 (stereo not given),.,.,-0.6,.,.,.
CCN(c1ccc(OC)cc1)S(=O)(=O)c1ccc2c(c1)CCN2C(=O)CCC(=O)O,4.0,1.4,0.6,-4.0,-14.3,3.4
CCOC(=O)N1CCC(Nc2c(NCCCN(C)Cc3ccccc3)c(=O)c2=O)CC1,41.9*,2.0,19.6,-41.9,-7.0,-3.6
COc1ccc(/C=C/c2nc3sc4c(c3c(=O)o2)CCC4)cc1,-2.8,-1.9,.,2.8,23.2,2.4
CCCSc1nc2c(c(=O)n1CC)SC(C)C2 (stereo not given),-7.8,0.4,92.9*,7.8,-15.3,1.8
O=C(O)Cc1ccc2c(c1)N(S(=O)(=O)c1cccc(C(F)(F)F)c1)CC(C(=O)O)O2 (stereo not given),5.2,-1.9,42.9*,-5.2,-14.8,1.0
CCOC(=O)N1CCN(C(=O)CSCc2ccccc2Cl)CC1,.,.,3.4,.,.,.
CCOc1cc(C2NC(=O)NC(C)=C2C(=O)OCc2ccccc2)ccc1O (stereo not given),1.6,2.5,46.6*,-1.6,7.2,3.4
CC(C)c1ccc2nc3sc(C(=O)N4CCc5ccccc5C4)c(N)c3cc2c1,.,-8.2,6.4,.,.,56.6*
Cc1csc(Sc2ccc([N+](=O)[O-])cc2C(=O)OCC(=O)NC(=O)NC(C)(C)C)n1,3.2,-0.1,8.8,-3.2,-16.2,8.1
O=C(COc1ccccc1)NCc1nnc2c3ccccc3c(-c3ccccc3)nn12,.,.,8.7,.,.,.
CN(/C(=N/S(=O)(=O)c1cccs1)c1ccccc1)c1ccccc1,.,.,29.4*,.,.,.
Cc1c(C(=O)NCc2ccco2)oc2ccc(S(=O)(=O)N3CCC4(CC3)OCCO4)cc12,-31.8,-3.2,5.6,31.8*,-2.0,-2.5
Cc1cc(C)c2nc(C(F)(F)F)nc(NCCCN3CCCC3=O)c2c1,-30.9,3.4,21.2,30.9*,0.0,9.6
COC(=O)C[N+](C)(C)CC#Cc1ccccc1,.,.,4.0,.,.,.
Cc1nc(NC(=O)C(C)Oc2cccc(Cl)c2)sc1C(=O)N(C)C (stereo not given),.,.,7.8,.,.,.
CCc1nn(C)c(-c2n[nH]c(=S)n2N)c1Cl,-2.5,5.0,43.8*,2.5,18.4,4.1
Cc1ccc(S(=O)(=O)N(C)CC(=O)OCC(=O)c2c(N)n(C)c(=O)n(C)c2=O)cc1,.,.,5.9,.,.,.
CC(C)OC(=O)c1c(N)n(CCCN2CCOCC2)c2nc3ccccc3nc12,?,1.0,7.9,-43.9,2.1,8.3
Cc1c(Cc2ccccc2)sc(NC(=O)c2ccco2)c1C(N)=O,13.2,24.8*,12.9,-13.2,16.6,5.1
COc1ccc(-c2nnc(Nc3ccc(CC(N)=O)cc3)c3ccccc23)cc1,.,.,64.3*,.,.,.
O/N=C1/C2C3CC4C5C3C1C5C1(OCCO1)C42 (stereo not given),.,.,50.8*,.,.,.
O=C(CNC(=O)c1ccccc1)OCc1cc(=O)n2cc(Br)ccc2n1,.,.,16.7,.,.,.
O=C1C2CCCCC2C(=O)N1c1ccc(NC2CCCCC2)c([N+](=O)[O-])c1 (stereo not given),.,.,3.9,.,.,.
Cc1cc(C(=O)CSc2nc(N)cc(N)n2)c(C)n1-c1cccc(F)c1,.,.,4.6,.,.,.
COc1ccc2nc(SCC(=O)N3CCN(c4ccccc4F)CC3)c(C#N)cc2c1,-45.6,0.5,.,45.6*,1.3,10.0
CCN1C(=O)CSc2ccc(C(=O)NCc3ccc(OC)cc3)cc21,-5.6,0.4,36.3*,5.6,14.7,6.1
